The results in this text go back to ChEMBL document CHEMBL1151688, “Antiobesity designed multiple ligands: Synthesis of pyrazole fatty acid amides and evaluation as hypophagic agents” (Bioorg Med Chem, 2008).

The target of experiment [1] is Peroxisome proliferator-activated receptor alpha (Homo sapiens) (UniProt Q07869). The experiment is described as follows: Agonist activity at human PPARalpha expressed in human MCF7 cells coexpressing TIF2 by luciferase reporter gene assay.
Experiment [2] concerns the target T1, Peroxisome proliferator-activated receptor alpha (Homo sapiens) (UniProt Q07869).
T1 sequence (whole entry): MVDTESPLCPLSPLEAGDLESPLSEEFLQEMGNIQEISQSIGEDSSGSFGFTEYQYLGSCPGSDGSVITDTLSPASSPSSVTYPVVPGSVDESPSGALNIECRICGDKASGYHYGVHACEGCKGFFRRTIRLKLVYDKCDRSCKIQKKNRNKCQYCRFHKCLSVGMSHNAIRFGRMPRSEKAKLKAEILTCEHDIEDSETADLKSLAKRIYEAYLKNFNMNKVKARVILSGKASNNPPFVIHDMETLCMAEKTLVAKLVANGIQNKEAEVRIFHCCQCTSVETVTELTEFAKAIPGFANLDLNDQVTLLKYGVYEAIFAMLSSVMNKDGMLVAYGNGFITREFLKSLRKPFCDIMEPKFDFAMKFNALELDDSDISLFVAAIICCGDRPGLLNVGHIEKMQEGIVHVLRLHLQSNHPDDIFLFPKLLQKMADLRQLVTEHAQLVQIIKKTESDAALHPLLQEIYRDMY
The experiment is described as follows: Activation of human PPARalpha assessed as receptor-GST-TIF2 interaction by GST pull down assay.

Experiment [3] concerns Rattus norvegicus. The experiment is described as follows: Inhibition of food intake in 24 hrs food-deprived Wistar rat assessed at 3 mg/kg, ip. It counts as functional, organism-based. Also on record: dose 3 mg/kg. The procedure, abridged: (§1)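 Male Wistar rats (250–450 g), habituated to handling, food-deprived 24 h with water available; compound suspended in saline with Tween 80, given ip; 15 min later returned to home cage with weighed food; intake (g/kg) measured at 30, 60, 120 and 240 min; ≥8 rats per group, ANOVA vs vehicle.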

The test system of experiment [4] is Mus musculus. The experiment is described as follows: Inhibition of […]-induced hypothermia in mouse assessed as rectal temperature at 3 mg/kg ip after 15 mins. It counts as functional, organism-based. Also on record: dose 3 mg/kg. The procedure, abridged:
(§2)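 Male 129S1/SvImJ mice given compound ip together with WIN 2 mg/kg ip; rectal temperature taken by probe at 3 cm depth before and 15 min after injection; compared with WIN alone by Student's t-test.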

Experiment [5] deals with Rattus norvegicus. The experiment is described as follows: Inhibition of food intake in 24 hrs food-deprived Wistar rat assessed at 0.3 mg/kg, ip. It counts as functional, organism-based. Further details: dose 0.3 mg/kg. The procedure, abridged:
as §1

Experiment [6] has as its system Mus musculus. In words: Effect on rectal temperature in mouse at 3 mg/kg, ip after 15 mins. It counts as functional, organism-based. Further details: dose 3 mg/kg. Put shortly:
(§3)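 Adult male 129S1/SvImJ mice (25–30 g); rectal temperature measured with a probe at 3 cm depth before dosing and 15 min after ip injection; tests run 9:00–15:00 h; mean ± SEM.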

Experiment [7] deals with Mus musculus. The experiment is described as follows: Inhibition of […]-induced hypothermia in mouse assessed as rectal temperature at 10 mg/kg ip after 15 mins. It is filed as functional, organism-based. Also on record: dose 10 mg/kg. Put shortly:
as §2

Experiment [8] relates to Mus musculus. The experiment is described as follows: Effect on rectal temperature in mouse at 10 mg/kg, ip after 15 mins. Also on record: dose 10 mg/kg. It is filed as functional, organism-based. Put shortly: as §3
The test system of experiment [9] is Mus musculus. In words: Inhibition of […]-induced decrease in locomotor activity in ip dosed mouse after 15 mins. It is filed as functional, organism-based.

Activity calls are given as the source filed them. The calls are words filed in the database; no cut-off is given here.

Take `Cc1c(C(=O)NN2CCCCC2)nn(-c2ccc(Cl)cc2Cl)c1-c1ccc(I)cc1`: the result in [1] was inactive.

Consider `CCCCCCCC/C=C\CCCCCCCCNC(=O)c1nn(-c2ccc(Cl)cc2Cl)c(-c2ccc(Cl)cc2)c1C`, for which the outcome in experiment [2] was Active.

For `CCCCCCCC/C=C\CCCCCCCCNC(=O)c1cc(-c2ccc(Cl)cc2)n(-c2ccccc2)n1`, the outcome (with Rattus norvegicus [3]; in the experiment on Rattus norvegicus [5]; in experiment [2]) was Active. The outcome with Mus musculus [4] and in the experiment on Mus musculus [6] was inactive.

Take `CCCCCCCC/C=C\CCCCCCCCNC(=O)c1cc(-c2ccc(Cl)cc2)n(-c2ccc(Cl)cc2)n1`: the outcome with Rattus norvegicus [3] and in the experiment with Rattus norvegicus [5] was inactive. Also, the outcome (with Mus musculus [4]; in [2]) was Active.

As for `CCCCCCCC/C=C\CCCCCCCCNC(=O)c1cc(-c2ccc(Cl)cc2)n(-c2ccc(Cl)cc2Cl)n1`, the outcome in experiment [2] was Active.

In the case of `CCCCCCCCCCCCCCCCNC(=O)c1cc(-c2ccc(Cl)cc2)n(-c2ccc(Cl)cc2Cl)n1`, the result in experiment [2] was inactive.

As to `CCCCCCCCCCCCCCCCNC(=O)c1nn(-c2ccc(Cl)cc2Cl)c(-c2ccc(Cl)cc2)c1C`, the result (with Rattus norvegicus [3]; with Rattus norvegicus [5]; in experiment [2]) was inactive.

For `CCCCCCCCCCCCCCCCNC(=O)c1cc(-c2ccc(Cl)cc2)n(-c2ccc(Cl)cc2)n1`, the result (in the experiment with Mus musculus [7]; in [2]; with Mus musculus [8]) was inactive.

Regarding `CCCCCCCCCCCCCCCCNC(=O)c1cc(-c2ccc(Cl)cc2)n(-c2ccccc2)n1`, the result (in the experiment on Mus musculus [4]; in experiment [2]; in the experiment on Mus musculus [6]) was inactive. Besides, the result in the experiment on Mus musculus [9] was Active.
